Assay results reported in paper PMC3037477 (Investigational New Drugs, 2009).

Tests used:
[1] = target: thymidylate synthase (TS) in intact FM3A/0 cells (Mus musculus, UniProt P07607); test: TS in situ activity assay; type: cell-based, murine; settings: 24 h exposure to 0.5 µM
[2] = HPLC analysis of extracellular cleavage of prodrugs to nucleosides in the medium; type: in vitro ADME; settings: after 24 h incubation with 100 µM prodrug
Method in brief: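 Cells were exposed to prodrug for 24 h. Medium above the cells was sampled after centrifugation, deproteinized with TCA and neutralized, then analysed by HPLC-UV for parent drug, FdUrd and ETC. Means of 3–5 independent experiments ± SEM.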

HT-29 xenograft = test: In vivo antitumor effect in human HT-29 xenograft model; design: species or system NMRI:nu/nu female mice; settings: or., 40 mg/kg/inj
Method in brief: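 5-FU-resistant human HT-29 colon carcinoma cells were implanted subcutaneously in female nude mice. Dosing began at palpable tumour size on a q4dx3 schedule. Tumour volumes of treated mice (T) were compared with PBS-treated controls (C). Animals were killed once tumours exceeded 1 cm3.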

[3] = In vivo toxicity in HT-29 xenograft mice; design: species or system NMRI:nu/nu female mice; settings: i.v. and oral treatment
[4] = LC-MS/MS detection of ETC and ETC-nucleotides in tumor and liver tissue; type: in vivo, NMRI:nu/nu female mice; settings: 2 h after administration
Method in brief: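 Subcutaneous HT-29 xenografts were grown in female NMRI nude mice. Tumour and liver were taken 2 h after prodrug administration. ETC and its nucleotides were quantified by LC-MS/MS in MRM mode (transition 268.2/112.2).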

Chain of thymidylate synthase (TS) in intact FM3A/0 cells (P07607 whole entry): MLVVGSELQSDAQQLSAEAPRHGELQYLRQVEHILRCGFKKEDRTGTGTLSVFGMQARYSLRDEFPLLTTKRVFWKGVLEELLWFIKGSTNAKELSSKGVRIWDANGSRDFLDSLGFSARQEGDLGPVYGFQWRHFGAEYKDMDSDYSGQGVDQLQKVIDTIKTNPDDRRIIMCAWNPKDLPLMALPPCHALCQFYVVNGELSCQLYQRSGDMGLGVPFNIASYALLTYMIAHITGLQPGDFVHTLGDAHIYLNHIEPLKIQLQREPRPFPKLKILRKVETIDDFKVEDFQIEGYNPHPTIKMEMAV

inhibition of thymidylate synthase (TS) in situ [1] | SMILES | parent drug still present in the medium [2] | Evaluation (in vivo activity) (HT-29 xenograft) | haematological side effects [3] | ETC and ETC-nucleotide accumulation in liver tissue [4] | ETC-nucleoside and ETC-nucleotide accumulation in tumor tissue ([4]; HT-29 xenograft)
inhibited almost completely | O=c1[nH]c(=O)n([C@H]2C[C@H](O)[C@@H](CO)O2)cc1F [FdUrd, 5-fluoro-2′-deoxyuridine] |  |  |  |  | 
 | C#C[C@@]1(O)[C@@H](COP(=O)(O)OC[C@H]2O[C@@H](n3cc(F)c(=O)[nH]c3=O)C[C@@H]2O)O[C@@H](n2ccc(N)nc2=O)[C@@H]1O [ETC-FdUrd, 3′-C-Ethynylcytidylyl-(5′➔5′)-5-fluoro-2′-deoxyuridine] | More than 60% | orally active | did not result in any haematological side effects | accumulated in the liver tissue | accumulated to a high extent in the tumor tissue
